Sampled rows, rich in hits. Any-hit rate of the full collection: about 3.4%.
PHOSPHO1 block – PubChem AID 1565. actives 1.1% (n = 290,000). Phosphoethanolamine/phosphocholine phosphatase (Homo sapiens), Q8TCT1. recombinant PHOSPHO1, absorbance phosphatase assay. inhibition, % at 13.3 µM; in the data active = inhibition above about 60%
Target sequence (Q8TCT1 whole entry, looked up): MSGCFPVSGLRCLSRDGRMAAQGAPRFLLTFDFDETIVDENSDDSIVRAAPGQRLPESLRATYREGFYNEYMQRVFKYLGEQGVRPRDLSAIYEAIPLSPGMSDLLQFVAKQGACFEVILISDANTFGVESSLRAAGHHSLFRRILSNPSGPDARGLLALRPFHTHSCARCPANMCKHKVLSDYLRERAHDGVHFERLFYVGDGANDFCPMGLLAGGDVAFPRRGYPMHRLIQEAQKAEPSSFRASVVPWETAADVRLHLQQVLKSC
HMGR II inh – inhibitors of E. faecalis class II HMGR, primary screen, biochemical, Enterococcus faecalis; HMG-CoA reductase (Enterococcus faecalis, mvaE); inhibition, % at 10 µM; AID 1066, 2008; actives 0.41% (n = 190,000); purified E. faecalis HMGR, NADPH absorbance 340 nm kinetic;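 active = inhibition above a set limit, the median over all tested compounds plus 3 SD, cut at about 9.5% in these data; inconclusive = no clear call, values can overlap the other calls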;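 also: enzyme runs in reverse so mevalonate oxidation gives rising NADPH absorbance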
Runt-CBFb FRET – inhibitors of RUNX1 Runt–CBFb binding, primary screen, biochemical, FRET, Cerulean-Runt, Venus-CBFb, uHTS | Cerulean-Runt/Venus-CBFb FRET ratio 530/480, 1 h | Runt-related transcription factor 1 (Homo sapiens) + Core-binding factor subunit beta … | inhibition, % at 20 µM | actives 0.46% (n = 220,000);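 active = inhibition over about 50% at 20 µM in the single-dose screen, limit read from the data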
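Doses: 20 µM compound in 1% DMSO | Material: Cerulean-labeled Runt domain protein | Amount: Each fluorescent fusion protein 100 nM | Schedule: Two 1 h room-temperature incubations shielded from light | Measured by: FRET fluorescence | Evaluation: Loss of energy transfer signal | Controls: Unlabeled CBFb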
Wee1 stabilizer – Wee1 degradation inhibitors, primary screen, cell-based, HeLa, Wee1K328M-luciferase, luminescence. actives 1.2% (n = 220,000). AID 1321, 2008. HeLa Luc-Wee1K328M stability; 100% = proteasome inhibitor MG132 effect. Wee1-like protein kinase (Homo sapiens), P30291. reporter increase, % at 5 µM;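 active = activation above the mean of all tested compounds plus 3 SD, set per screening run, cut at about 8.8% in these data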;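 also: cells exposed to compound for 20 h before luminescence read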
Runt-SMMHC FRET – inhibitors of RUNX1 Runt–CBFb-SMMHC binding, primary screen, biochemical, FRET, Cerulean-Runt, Venus-CBFb-SMMHC, uHTS; Cerulean-Runt/Venus-CBFb-SMMHC FRET ratio 530/480, 1 h; inhibition, % at 20 µM; actives 0.74% (n = 220,000); AID 1434, 2008;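 active = mean inhibition across duplicate retests at 20 µM reaching about 50%, limit read from the data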;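 also: inhibitors lower the FRET ratio by blocking Runt binding to CBFb-SMMHC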
RanGTP-Impb inh – inhibitors of RanGTP-importin-beta interaction, primary screen, biochemical, FRET, CFP-Ran, YFP-importin-beta, homogeneous | Ran GTPase (GTP-bound) - importin-beta complex | cell-free CFP-Ran/YFP-importin-beta FRET ratio | inhibition, % (test concentration not listed) | actives 1.1% (n = 300,000);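 active = more than half of the replicate wells show a fall in the fluorescence ratio signal beyond about 16%, limit read from the data, passing the limit was not always enough; inconclusive = exactly half of the replicate wells pass the set limit; inactive = fewer than half of replicates pass the limit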
Of the large screens only hits and unclear results are named; the others gave an inactive call.

O=C(NC(=S)NNC(=O)[C@H]1C[C@@H]1c1ccccc1)c1ccc(F)cc1	none (no result: HMGR II inh)
CCOc1ccccc1N1CC(C(=O)Nc2ccc3c(c2)OCCO3)CC1=O (stereo unspecified)	HMGR II inh 12
COC(=O)CC1C(=O)NCCN1C(=S)NC(=O)c1sc2ccccc2c1Cl (stereo unspecified)	Wee1 stabilizer 10
Oc1ccc(N=C/C=C/c2cccc(Br)c2)cc1-c1nc2ccccc2s1	RanGTP-Impb inh 38
CCCn1c(SCC(=O)c2ccc(CC)cc2)n[nH]c1=O	PHOSPHO1 block 82
COc1cccc(CN(C)C(=O)c2cc(COc3c(F)cccc3F)on2)c1	none
CCCCCCCNC(=O)C1(CC2CC(c3ccc(Cl)cc3)=NO2)CCNCC1 (stereo unspecified)	none (no result: HMGR II inh, Runt-CBFb FRET, Wee1 stabilizer, Runt-SMMHC FRET)
CC(=O)Nc1ccc(S(=O)(=O)Nc2ccc(S(=O)(=O)N3CCCC3)cc2)cc1	Wee1 stabilizer 9.2
CC(C)Nc1nnc(SCC(=O)NCc2ccc3c(c2)OCO3)s1	none
COc1ccc(N(CC(=O)Nc2c(C)n(C)n(-c3ccccc3)c2=O)S(=O)(=O)c2ccc(C)cc2)cc1	none
O=C(Cc1ccccc1)NCC(=O)N1CCCC1	none (no result: HMGR II inh, Runt-CBFb FRET, Wee1 stabilizer, Runt-SMMHC FRET)
CCN(CC(=O)Nc1ccc(NC(C)=O)cc1)C(=O)c1ccc(NC2CC2)c([N+](=O)[O-])c1	none (no result: PHOSPHO1 block, HMGR II inh, Runt-CBFb FRET, Wee1 stabilizer, Runt-SMMHC FRET)
CCOCCCn1c(=NC(=O)c2cccs2)c(C#N)cc2c(=O)n3ccccc3nc21	Runt-CBFb FRET 86, Runt-SMMHC FRET 81, RanGTP-Impb inh 105 (no result: HMGR II inh)
COc1ccc(NC(=O)CSc2nccn2C)cc1S(N)(=O)=O	HMGR II inh 10.4
CCCn1c(-c2ccc(F)cc2)n[nH]c1=S	PHOSPHO1 block 91
COc1cccc(CN(C)C(=O)c2cc(COc3ccc4ncccc4c3)on2)c1	PHOSPHO1 block 61
Cn1c(=O)c(/C=C/c2ccc(F)cc2)nc2ccccc21	RanGTP-Impb inh 53
O=C(O)CSc1nc2ccccc2o1	none
Cc1ccc(Cl)cc1N=C(N)N=C(N)N	HMGR II inh 15
CCOc1ccccc1NC(=O)Nc1ccc(CC#N)cc1	Wee1 stabilizer 10 (no result: HMGR II inh)
COc1ccc(-c2csc(Nc3ccc(C)cn3)n2)cc1	Wee1 stabilizer 9.6
Cc1nnc(NC(=O)c2ccc(S(=O)(=O)N3CCCCCC3)cc2)o1	PHOSPHO1 block 63
O=C(O)/C=C/c1coc2ccccc2c1=O	RanGTP-Impb inh 35.4
Cc1ccc(S(=O)(=O)N2CCOCC2)cc1C(=O)OCC(=O)Nc1ccc2[nH]c(=O)[nH]c2c1	none (no result: PHOSPHO1 block, HMGR II inh, Runt-CBFb FRET, Wee1 stabilizer, Runt-SMMHC FRET)
CCC(C)(C)C(=O)Nc1cc([N+](=O)[O-])ccc1Cl	none
CCOC(=O)CN1C(=O)S/C(=C/c2ccc(N3CCCCC3)o2)C1=O	PHOSPHO1 block 101, RanGTP-Impb inh inconclusive
Cc1ccc(N(C(C)C(=O)N2CCN(Cc3ccccc3)CC2)S(C)(=O)=O)cc1 (stereo unspecified)	none (no result: HMGR II inh, Runt-CBFb FRET, Wee1 stabilizer, Runt-SMMHC FRET)
CC(C)C(=O)NC(=S)Nc1sc2c(c1C(N)=O)CCCC2	none
Cc1c(C(=O)NCC2COc3ccccc3O2)oc2ccc(S(=O)(=O)N3CCOCC3)cc12 (stereo unspecified)	Wee1 stabilizer 9.1
CC(C)C(=O)Nc1ncc(Cc2cccc(Cl)c2)s1	none
CC(C)(C)Nc1nc(Oc2ccc(=O)[nH]n2)nc(N2CCOCC2)n1	Wee1 stabilizer 9.6
O=C(/C=C/c1ccc(Cl)cc1)Nc1ccc(N2CCCCC2)cc1	none
COc1ccc(NC(=O)CN(C)C(=O)CSCc2c(C)noc2C)cc1	none (no result: PHOSPHO1 block, HMGR II inh, Runt-CBFb FRET, Wee1 stabilizer, Runt-SMMHC FRET)
Cc1ccccc1CNC(=O)Nc1cccs1	none (no result: RanGTP-Impb inh)
CCOc1ccc(CN2CCC(n3nccc3NC(=O)c3ccccc3OC)CC2)cc1	none (no result: HMGR II inh, Runt-CBFb FRET, Wee1 stabilizer, Runt-SMMHC FRET)
CC(=O)c1ccc(/C=C/c2nc3ccccc3n2C)o1	Runt-SMMHC FRET 81 (no result: HMGR II inh)
CCC(C)(C)n1nnnc1C(c1cc2cc(C)ccc2[nH]c1=O)N1CCCC1 (stereo unspecified)	none
CCOC(=O)C1CCN(C(=O)COC(=O)c2ccc3c(c2)C(=O)N(c2ccc(OCC)cc2)C3=O)CC1	none
CCO[C@@H]1OC(C(=O)Nc2ccccc2)=C[C@H](c2ccc(C(F)(F)F)cc2)[C@H]1CCCO	HMGR II inh 12
COC(=O)/C(C#N)=C/c1c(N2CCN(Cc3ccc4c(c3)OCO4)CC2)nc2c(C)cccn2c1=O	none (no result: HMGR II inh)
Nc1ccc(O)c(-c2nc3ccccc3s2)c1	RanGTP-Impb inh 25
CC1CCCCN1C(=O)COc1ccc(F)cc1 (stereo unspecified)	Wee1 stabilizer 9.6
O=C1OC(c2ccccc2)=C/C1=C/N1CCOCC1	none
C/C(CC(=O)Nc1ccc2ccccc2c1)=N\NC(=O)c1ccc(O)c(O)c1	none (no result: HMGR II inh, Runt-CBFb FRET, Wee1 stabilizer, Runt-SMMHC FRET)
COC(=O)CSc1ccc(S(=O)(=O)N2CCOCC2)cc1[N+](=O)[O-]	Wee1 stabilizer 9.3
Cc1ccc(NC(=O)C(C)OC(=O)/C=C/c2ccccc2)cc1S(=O)(=O)N1CCOCC1 (stereo unspecified)	none (no result: PHOSPHO1 block, HMGR II inh, Runt-CBFb FRET, Wee1 stabilizer, Runt-SMMHC FRET)
Cc1cc(C)nc(N/N=C/c2sccc2C)n1	none
CNC(=O)COC(=O)COc1ccc2c(C)cc(=O)oc2c1	none
